Test results taken from ChEMBL document CHEMBL5338759, “N-Phenyl-1-(phenylsulfonyl)-1H-1,2,4-triazol-3-amine as a New Class of HIV-1 Non-nucleoside Reverse Transcriptase Inhibitor” (J Med Chem, 2023).

Experiments:
[1] = Subacute toxicity in BALB/c mouse assessed as effect on adrenal gland weight at 25 to 250 mg/kg, IG measured daily for 30 days; assay type: organism-based; conditions: in vivo, po, 720 h, dose 25-250 mg/kg, time 30 day
[2] = AUC (0 to infinity) in BALB/c mouse brain at 250 mg/kg, IG measured at 0.5 to 24 hrs by HPLC-MS analysis; assay type: ADME, organism-based; set-up: time upper 24 hrs, time lower 0.5 hrs, dose 250 mg/kg, route ig; conditions: po
How it was run: (§1)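 Mice averaging 20 g (24 animals) were fasted 1 h before and 1 h after dosing. They received 250 mg/kg as 0.5 ml suspension in 1% CMC, 0.05% Tween 80 by intragastric intubation. Blood and brain were taken after decapitation at 0.5, 1, 2, 3, 5, 8 and 24 h (3 per time point). Plasma was frozen at -20°C and brain at -120 °C. Quantification was by UPLC-HRMS (ESI+, EIC m/z 476.0691) against plasma-matrix standards. Parameters were derived by noncompartmental analysis; LLOQ 5 ng/ml, with values below it set to 2.5.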

[3] = Subacute toxicity in BALB/c mouse assessed as pathological change in intestine at 25 to 250 mg/kg, IG measured daily for 30 days by H and E staining based histological analysis; assay type: organism-based; conditions: in vivo, po, 720 h, dose 25-250 mg/kg, time 30 day
How it was run: (§2)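 Male Balb/C mice (17 per group) received 25 or 250 mg/kg intragastrically in 1% starch gel once daily for 30 days, against starch gel controls. Internal organs were examined macroscopically after the study. Sections were paraffin-embedded and stained with hematoxylin and eosin.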

[4] = test system: Human immunodeficiency virus 1; assay: Antiviral activity against HIV1 harboring A17 mutant infected in human TZM-bl cells; assay type: functional, organism-based; conditions: Human immunodeficiency virus 1, TZM-bl
How it was run: (§3)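 TZM-bl cells (2x10⁵/mL) were infected with mutant virus in the presence of 15 µg/mL DEAE-dextran. A17 (IIIB variant) was grown in H9 cells; the other mutants were NL4-3-based plasmids transfected into 293T cells, then expanded in H9 cells. Compounds were tested at 0.05–500 nM (DMSO constant within an assay) for 48 hr at 37°C. Read-out was luciferase RLU from lysed cells, with at least 6 replicates over multiple days.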

[5] = Subacute toxicity in BALB/c mouse assessed as effect on thymus weight at 25 to 250 mg/kg, IG measured daily for 30 days; assay type: organism-based; conditions: in vivo, po, 720 h, dose 25-250 mg/kg, time 30 day
TZM [6] = assay: Cytotoxicity against human TZM-bl cells assessed as reduction in viability incubated for 48 hrs by CellTiter-Blue cell viability assay
TZM [7] = assay: Cytotoxicity against human TZM-bl cells assessed as reduction in cell viability by MTS assay; assay type: functional
[8] = Selectivity index, ratio of CC50 for cytotoxicity against human TZM-bl cells assessed as reduction in cell viability by MTS assay to EC50 for antiviral activity against wild type HIV1 IIIB infected in human TZM-bl cells; assay type: toxicity, cell-based; conditions: read-out: Ratio CC50/EC50
[9] = Acute toxicity in BALB/c mouse at 2000 mg/kg, IG measured for 14 days; assay type: organism-based; conditions: in vivo, po, 336 h, time 14 day
How it was run: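 Male Balb/C mice, 5–6 weeks old and 19–21 g, were deprived of food and water for 1.5–2 h. They were given a single intragastric 2000 mg/kg dose at 0.5 ml/20 g, prepared just before use. Controls received 0.5 ml of 1% starch gel intragastrically. There were 5 mice per group, observed for 14 days for condition and weight; weight was compared by Šídák's multiple comparisons test.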

[10] = Metabolic stability in mouse liver microsome measured up to 60 mins presence of NADPH; assay type: ADME; conditions: microsomes, 1 h
[11] = test system: Human immunodeficiency virus 1; assay: Antiviral activity against HIV1 harboring L100I/K103N double mutant infected in human TZM-bl cells; assay type: functional, organism-based; conditions: Human immunodeficiency virus 1, TZM-bl
[12] = Half life in BALB/c mouse plasma at 250 mg/kg, IG measured at 0.5 to 24 hrs by HPLC-MS analysis; assay type: ADME, organism-based; conditions: in vivo, po, time 0.5-24 hrs; how it was run: as §1
[13] = Selectivity ratio of IC50 for antiviral activity against wild type HIV1 IIIB infected in human TZM-bl cells to IC50 for antiviral activity against HIV1 harboring Y181C mutant infected in human TZM-bl cells; assay type: toxicity, cell-based; conditions: human immunodeficiency virus 1
How it was run: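 TZM-bl cells (2x10⁵/mL) with 15 µg/mL DEAE-dextran were infected with HIV-1 IIIB, A17 (K103N/Y181C) IIIB variant, or NL4-3-based NNRTI-resistant mutants. Compound was present at 0.05–500 nM (DMSO held constant, 0.005% or 0.05%) for 48 hr at 37°C, 5% CO₂.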

[14] = Subacute toxicity in BALB/c mouse assessed as reduction in total protein level at 25 to 250 mg/kg, IG measured daily for 30 days; assay type: organism-based; conditions: in vivo, po, 720 h, dose 25-250 mg/kg, time 30 day
How it was run: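 Dosing was daily intragastric 25 or 250 mg/kg in 1% starch gel (0.2 ml/20 g) for 30 days in male Balb/C mice, 17 per group, with starch gel controls. After the final dose, mice were fasted for 2 h with water available, then bled. Serum was clotted for 30 min at room temperature and centrifuged at 3500 rpm. Total protein, urea, creatinine, AST, ALT and alkaline phosphatase were assayed and compared by Mann-Whitney with Holm-Šídák, p < 0.05.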

[15] = Subacute toxicity in BALB/c mouse assessed as reduction in hemoglobin level at 25 to 250 mg/kg, IG measured daily for 30 days; assay type: organism-based; conditions: in vivo, po, 720 h, dose 25-250 mg/kg, time 30 day
[16] = Subacute toxicity in BALB/c mouse assessed as reduction in WBC count at 25 to 250 mg/kg, IG measured daily for 30 days; assay type: organism-based; conditions: in vivo, po, 720 h, dose 25-250 mg/kg, time 30 day
[17] = test system: Human immunodeficiency virus; assay: Antiviral activity against wild type HIV IIIB infected in human TZM-bl cells; assay type: functional, organism-based; conditions: Human immunodeficiency virus 1, IIIB
How it was run: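 TZM-bl cells (2x10⁵/mL) infected with HIV-1 IIIB grown in H9 cells, with 15 µg/mL DEAE-dextran; serial dilutions from 10 mM DMSO stocks, DMSO held constant (0.005% or 0.05%); 37°C, 5% CO₂, 48 hr; cells lysed, luciferase RLU read.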

[18] = Subacute toxicity in BALB/c mouse assessed as pathological change in lungs at 25 to 250 mg/kg, IG measured daily for 30 days by H and E staining based histological analysis; assay type: organism-based; conditions: in vivo, po, 720 h, dose 25-250 mg/kg, time 30 day; how it was run: as §2
[19] = Subacute toxicity in BALB/c mouse assessed as effect on spleen weight at 25 to 250 mg/kg, IG measured daily for 30 days; assay type: organism-based; conditions: in vivo, po, 720 h, dose 25-250 mg/kg, time 30 day
[20] = test system: Human immunodeficiency virus 1; assay: Antiviral activity against HIV1 harboring Y181C mutant infected in human TZM-bl cells; assay type: functional, organism-based; conditions: Human immunodeficiency virus 1, TZM-bl; how it was run: as §3
[21] = Subacute toxicity in BALB/c mouse assessed as effect on liver weight at 25 to 250 mg/kg, IG measured daily for 30 days; assay type: organism-based; conditions: in vivo, po, 720 h, dose 25-250 mg/kg, time 30 day
[22] = Subacute toxicity in BALB/c mouse assessed as pathological change in liver at 25 to 250 mg/kg, IG measured daily for 30 days by H and E staining based histological analysis; assay type: organism-based; conditions: in vivo, po, 720 h, dose 25-250 mg/kg, time 30 day; how it was run: as §2
[23] = Subacute toxicity in BALB/c mouse assessed as pathological change in stomach at 25 to 250 mg/kg, IG measured daily for 30 days by H and E staining based histological analysis; assay type: organism-based; conditions: in vivo, po, 720 h, dose 25-250 mg/kg, time 30 day; how it was run: as §2
[24] = Subacute toxicity in BALB/c mouse assessed as effect on kidney weight at 25 to 250 mg/kg, IG measured daily for 30 days; assay type: organism-based; conditions: in vivo, po, 720 h, dose 25-250 mg/kg, time 30 day

Which Activity [1] does the source give for N#C/C=C/c1ccc2c(S(=O)(=O)n3nc(Nc4ccc(C#N)c(Cl)c4)nc3N)cccc2c1 here?
The Activity was “Non-Toxic”.

What about the AUC(0-inf) [2] of the same compound?
The AUC(0-inf) was 184 µg·h/mL.

What about the Activity [3] of the same compound?
Its Activity is “Non-Toxic”.

What about the EC50 [4] of the same compound?
The EC50 was 0.689 nM.

What about the IC50 [4] of the same compound?
Its IC50 is 1.3 nM.

What about the Activity [5] of the same compound?
Its Activity is “Non-Toxic”.

What about the CC50 (TZM [6]) of the same compound?
Its CC50 is 4800 nM.

And the CC50 (TZM [7])?
Its CC50 is 4800 nM.

And the selectivity ratio [8]?
The selectivity ratio was 10000.

And the Activity [9]?
The Activity was “Non-Toxic”.

What about the Stability [10] of the same compound?
The Stability was “Stable”.

What about the IC50 [11] of the same compound?
The IC50 was 1050 nM.

And the t1/2 [12]?
Its t1/2 is 7.7 h.

What about the “Ratio IC50” value [13] of the same compound?
Its value is 16.

And the Activity [14]?
The Activity was “Non-Toxic”.

And the Activity [15]?
The Activity was “Non-Toxic”.

And the Activity [16]?
Its Activity is “Non-Toxic”.

What about the IC50 [17] of the same compound?
Its IC50 is 0.31 nM.

What about the Activity [18] of the same compound?
The Activity was “Non-Toxic”.

And the Activity [19]?
Its Activity is “Non-Toxic”.

And the IC50 [20]?
Its IC50 is 3.7 nM.

What about the Activity [21] of the same compound?
The Activity was “Non-Toxic”.

What about the Activity [22] of the same compound?
Its Activity is “Toxic”.

What about the Activity [23] of the same compound?
The Activity was “Non-Toxic”.

What about the Activity [24] of the same compound?
The Activity was “Non-Toxic”.
